# Assays:
# [1] = target: T1, Sonic hedgehog protein (Homo sapiens, UniProt Q15465); assay: Inhibition of human SHH pathway in mouse S12 cells assessed as GLI-mediated transcriptional activity after 48 hrs by luciferase reporter gene assay in presence of 0.5 mg/mL human alpha-1-acid glycoprotein
# In short: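 Mouse C3H10T1/2-derived S12 cells carrying a stably integrated GLI-luciferase reporter. Grown in high-glucose DMEM with 10% FBS, replated, then switched to 0.5% FBS to induce cilia. Shh, human AAG (0, 0.5, 1 or 5 mg/mL) and compound added. Luciferase (Dual-Glo) read after 48 h. Mean of four experiments ±SD.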
# [2] = target: T1, Sonic hedgehog protein; assay: Inhibition of human SHH pathway in mouse S12 cells assessed as GLI-mediated transcriptional activity after 48 hrs by luciferase reporter gene assay
# T1 sequence (Q15465 24-197 limits assumed): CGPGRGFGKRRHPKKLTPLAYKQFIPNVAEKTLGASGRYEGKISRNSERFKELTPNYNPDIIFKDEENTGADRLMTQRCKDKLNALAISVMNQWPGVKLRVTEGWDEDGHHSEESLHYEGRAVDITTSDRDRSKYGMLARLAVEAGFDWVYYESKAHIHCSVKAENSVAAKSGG
structure (smiles),measurement,setting,value
CS(=O)(=O)c1ccc(C(=O)Nc2ccc(Cl)c(-c3ccccn3)c2)c(Cl)c1 [2-chloro-N-(4-chloro-3-(pyridin-2-yl)phenyl)-4-(methylsulfonyl)benzamide],IC50,[1],1.75 µM
same,IC50,[2],0.015 µM

# Reference: BindingDB's records for doi:10.1021/jm1008924 (Genentech, 2011)
